Values after ≈ are worked out from the molar mass of the structure shown. Active and inactive are the calls of the source. The rule behind the calls is not given here.

Experimental findings from ChEMBL document CHEMBL1153731, “Methicillin-resistant Staphylococcus aureus (MRSA)-active metabolites from Platanus occidentalis (American Sycamore)” (J Nat Prod, 2009) are described below.

Data set [1] has as its system Staphylococcus aureus. Briefly: Antibacterial activity against Staphylococcus aureus by NCCLS method. It counts as functional, organism-based. In short, it runs like this: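 Microdilution per CLSI (formerly NCCLS). Samples run in duplicate, diluted in 0.9% saline in 96-well plates, then microbial suspensions added to reach the target inocula. Media and solvent controls in every assay. IC50 read from a plot of percent growth against concentration. MIC taken as the lowest concentration with no detectable growth; MBC as the lowest concentration that kills the organism.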

Data set [2] concerns Staphylococcus aureus. The experiment in a line: Antibacterial activity against methicillin-resistant Staphylococcus aureus by NCCLS method. It counts as functional, organism-based. Summed up: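 MRSA tested in vitro by CLSI (formerly NCCLS) broth microdilution. Samples were diluted in 0.9% saline and run in duplicate in 96-well microplates. Cell suspension was added to reach the target inoculum, with media and solvent controls included. IC50 was taken from percent growth plotted against concentration. MIC was the lowest concentration with no detectable growth; MBC was the lowest concentration that killed the organism.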

The test system of another data set is Candida albicans. Briefly: Antifungal activity against Candida albicans at 100 ug/ml by NCCLS method. It counts as functional, organism-based.
The test system of data set [3] is Mycobacterium intracellulare. Briefly: Antibacterial activity against Mycobacterium intracellular at 100 ug/ml by NCCLS method. Format: functional, organism-based.
The subject of another data set is Cryptococcus neoformans. The experiment in a line: Antifungal activity against Cryptococcus neoformans at 100 ug/ml by NCCLS method. Format: functional, organism-based.
In another data set the test system is Vero. Briefly: Cytotoxicity against african green monkey Vero cells up to 100 ug/ml. It counts as cell-based. To be noted: chlorocebus sabaeus.
The next data set deals with Aspergillus fumigatus. The experiment in a line: Antifungal activity against Aspergillus fumigatus at 100 ug/ml by NCCLS method. It counts as functional, organism-based.
In another data set the test system is Pseudomonas aeruginosa. The experiment in a line: Antibacterial activity against Pseudomonas aeruginosa at 100 ug/ml by NCCLS method. It counts as functional, organism-based.
The test system of a further data set is Escherichia coli. Briefly: Antibacterial activity against Escherichia coli at 100 ug/ml by NCCLS method. It counts as functional, organism-based.
Data set [4] relates to Staphylococcus aureus. The experiment in a line: Antibacterial activity against methicillin-resistant Staphylococcus aureus at 100 ug/ml by NCCLS method. Format: functional, organism-based.
In data set [5] the test system is Staphylococcus aureus. Briefly: Antibacterial activity against Staphylococcus aureus infected in CD1 mouse thigh muscle assessed as reduction in colony forming unit at 15 mg/kg, ip administered 2 hrs after infection measured after 48 hrs relative to control. It counts as functional, Muscle tissue. The arrangement: scale not given: the % may be the effect or the level left. Particulars: route intraperitoneal. Summed up: (§1)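 Neutropenic thigh infection in CD-1 mice. Neutropenia induced by cyclophosphamide 100 mg/kg ip on days -4 and -1. Each rear thigh inoculated im with MRSA, 1.5 × 10⁶ cfu in 50 μL. n = 2 mice per group, each thigh a data point. Compound given ip starting 2 h post-inoculation; saline and vancomycin controls. Sacrifice at 48 h; thighs weighed, homogenized in 5.0 mL saline, plated for cfu/g tissue.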

The subject of the next data set is Mus musculus. The experiment in a line: Toxicity in CD1 mouse up to 20 mg/kg, ip after 2 days. Particulars: in vivo, 48 h. It counts as organism-based. The arrangement: dose 20 mg/kg, route intraperitoneal. Summed up:
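Preliminary tolerance study: CD-1 mice dosed ip daily for 2 days at up to 20 mg/kg and watched for untoward effects.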

The subject of data set [6] is Staphylococcus aureus. The experiment in a line: Antibacterial activity against Staphylococcus aureus infected in CD1 mouse thigh muscle assessed as reduction in colony forming unit at 3.0 mg/kg, ip administered 2 hrs after infection measured after 48 hrs. Format: functional, Muscle tissue. Particulars: route intraperitoneal. Summed up: as §1
In data set [7] the test system is Staphylococcus aureus. The experiment in a line: Antibacterial activity against Staphylococcus aureus infected in CD1 mouse thigh muscle assessed as reduction in colony forming unit at 15 mg/kg, ip administered 2 hrs after infection measured after 48 hrs. Format: functional, Muscle tissue. Particulars: route intraperitoneal. In short, it runs like this: as §1

Data set [8] relates to Staphylococcus aureus. Briefly: Antibacterial activity against Staphylococcus aureus infected in CD1 mouse thigh muscle assessed as reduction in colony formation unit at 3.0 mg/kg, ip administered 2 hrs after infection measured after 48 hrs relative to control. It counts as functional, Muscle tissue. Also on record: scale not given: the % may be the effect or the level left. To be noted: route intraperitoneal. In short, it runs like this:
as §1

Regarding `O=C(O)c1cn(C2CC2)c2cc(N3CCNCC3)c(F)cc2c1=O` [CIPROFLOXACIN], the MIC worked out at 0.4 µg/mL (≈ 1.21 µM) against Staphylococcus aureus [1] and 0.3 µg/mL (≈ 0.905 µM) against Staphylococcus aureus [2].

Consider `C[C@@H]1O[C@@H](Oc2c(-c3ccc(O)cc3)oc3cc(O)cc(O)c3c2=O)[C@H](OC(=O)/C=C/c2ccc(O)cc2)[C@H](OC(=O)/C=C\c2ccc(O)cc2)[C@H]1O`, for which the IC50 in the data set with Staphylococcus aureus [1] stood at 1.6 µg/mL (≈ 2.21 µM); in the data set on Staphylococcus aureus [2], 0.8 µg/mL (≈ 1.1 µM). Besides, the figures for the MIC against Staphylococcus aureus [1] and with Staphylococcus aureus [2] were 5.8 µg/mL (≈ 8 µM) and 1.7 µg/mL (≈ 2.35 µM), respectively. The outcome (in the data set with Candida albicans; in [3]; in the data set with Cryptococcus neoformans; in the data set with Aspergillus fumigatus; in the data set with Pseudomonas aeruginosa; with Escherichia coli) was inactive. Besides, the Activity result in the data set on Vero is listed as “Non-toxic”.

On to `Cc1onc(-c2ccccc2Cl)c1C(=O)N[C@@H]1C(=O)N2[C@@H]1SC(C)(C)[C@@H]2C(=O)O` [CLOXACILLIN], for which the IC50 in the data set with Staphylococcus aureus [2] came out at 8.9 µg/mL (≈ 20.4 µM).

`CCN1CCN(C(=O)N[C@@H](C(=O)N[C@@H]2C(=O)N3[C@@H]2SC(C)(C)[C@@H]3C(=O)O)c2ccccc2)C(=O)C1=O` [PIPERACILLIN]: in the data set with Staphylococcus aureus [4], the IC50 result is “Not Active” and the MIC result was “inactive”.

In the data set with Staphylococcus aureus [1], `COc1cccc(OC)c1C(=O)N[C@@H]1C(=O)N2[C@@H]1SC(C)(C)[C@@H]2C(=O)O` [METHICILLIN] gave an IC50 of 0.4 µg/mL (≈ 1.05 µM) and an MIC of 2.5 µg/mL (≈ 6.57 µM). In the data set with Staphylococcus aureus [4], the IC50 result is given as “Not Active” and the MIC entry was “inactive”.

As for `C[C@@H]1O[C@@H](Oc2c(-c3ccc(O)cc3)oc3cc(O)cc(O)c3c2=O)[C@H](OC(=O)/C=C\c2ccc(O)cc2)[C@H](OC(=O)/C=C/c2ccc(O)cc2)[C@H]1O`, the IC50 in the data set with Staphylococcus aureus [1] is 1.4 µg/mL (≈ 1.93 µM); with Staphylococcus aureus [2], 0.7 µg/mL (≈ 0.966 µM). Also, the MIC against Staphylococcus aureus [1] came to 3.8 µg/mL (≈ 5.24 µM); in the data set with Staphylococcus aureus [2], 1.3 µg/mL (≈ 1.79 µM). For the same molecule, the result (with Candida albicans; in data set [3]; in the data set on Cryptococcus neoformans; in the data set with Aspergillus fumigatus; in the data set on Pseudomonas aeruginosa; in the data set with Escherichia coli) was inactive. Further, in the data set with Vero, the Activity result was “Non-toxic”.

On to `C[C@@H]1O[C@@H](Oc2c(-c3ccc(O)cc3)oc3cc(O)cc(O)c3c2=O)[C@H](OC(=O)/C=C/c2ccc(O)cc2)[C@H](OC(=O)/C=C/c2ccc(O)cc2)[C@H]1O`, for which the Activity in the data set on Staphylococcus aureus [5] was 78%; with Mus musculus, “Non-toxic”; in the data set with Vero, “Non-toxic”; with Staphylococcus aureus [6], 2.6 ×10⁷ /g; in the data set on Staphylococcus aureus [7] it was 1.8 ×10⁷ /g; with Staphylococcus aureus [8], 67%. Also, the figures for the IC50 with Staphylococcus aureus [1] and in the data set with Staphylococcus aureus [2] were 3.7 µg/mL (≈ 5.11 µM) and 2 µg/mL (≈ 2.76 µM), respectively. For the same molecule, the MIC came to 13.3 µg/mL (≈ 18.4 µM) in the data set with Staphylococcus aureus [1] and 10 µg/mL (≈ 13.8 µM) with Staphylococcus aureus [2]. In addition, the result (in the data set with Candida albicans; in data set [3]; in the data set on Cryptococcus neoformans; with Aspergillus fumigatus; in the data set on Pseudomonas aeruginosa; in the data set with Escherichia coli) was inactive.

Usually MIC stands for the least concentration at which growth counts as inhibited. The IC50 is the point on the concentration scale where inhibition reaches its midpoint.
